# Assay results from PubChem BioAssay AID871 (The Scripps Research Institute Molecular Screening Center, 2007).
# Screen size: about 190,000 compounds; about 1,800 (0.95%) were called active. The sample as a whole holds a higher share of actives than the screen did. Unmarked numbers belong to inactive results.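 How the source made its calls: active means activation above the screen-wide mean of compound activation plus 3 SD (cut at about 130% in these data); inactive means the rest.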
# Test: enhancers of STAT3 transcriptional signaling – U3A cells, luciferase, luminescence, MLSCN library, primary screen (AID 871);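 further: 0% = background luminescence of wells with medium and substrate only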
# Settings: IL-6 STAT3-luciferase reporter, at 5.6 µM, active compounds read high, 100% = signal with IL-6 EC80 alone
# Procedure, shortened: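 Material: STAT1-lacking human U3A cells, STAT3 luciferase reporter | Benchmarks: IL-6-only wells as 100% reference | Probe or stimulus: IL-6 (33 ng/mL) | Timing: Compound 1 h, then IL-6 6 h at 37 °C | Detection: Luminescence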
row,Structure (SMILES),activation (% of control)
1,Cc1cc(C(=O)NNC(=S)Nc2ccccc2C)cs1,100%
2,CC(C)C(=O)Nc1cccc(NC(=O)c2ccc([N+](=O)[O-])cc2Cl)c1,106%
3,COc1ccc(C(=O)ON=C2c3ccccc3-c3ccccc32)cc1OC,107%
4,N#Cc1c(C(F)(F)F)cc(-c2ccc(Cl)cc2)nc1SCC(=O)O,142% (active)
5,CNc1nc(Nc2ccc(C)c(Cl)c2)nc(N)c1[N+](=O)[O-],132%
6,COC(=O)Cc1c(O)ccn(Cc2cccc(C(F)(F)F)c2)c1=O,99.8%
7,CC(=O)c1c(C)[nH]c(C(=O)Nc2cc(S(=O)(=O)N(C)C)ccc2C)c1C,90.9%
8,Cc1ccccc1OCCOc1ccc([N+](=O)[O-])cc1/C=N/n1cnnc1,111%
9,COCCCNc1nc2c(-c3cccc(C(F)(F)F)c3)nnn2c2ccccc12,147% (active)
10,Cc1cc(C2=NNC(=Nc3ccc(S(=O)(=O)N4CCOCC4)cc3)SC2)c(C)n1CC1CCCO1 (configuration not stated),102%
11,CCCCOc1ccc(NC(=O)[C@@H]2CCCN2C(=O)C2CCN(S(=O)(=O)c3ccc(C)cc3)CC2)cc1,102%
12,N#Cc1ncc(C(F)(F)F)cc1Oc1cccnc1,107%
13,COc1ccc2c(CC(=O)OCC(=O)Nc3ccccc3[N+](=O)[O-])coc2c1,110%
14,Cc1ccc(C2=NN(C)c3nc4ccccc4n3C2)cc1,170% (active)
15,CCC1C(=O)c2ccccc2N(C)C1=O (configuration not stated),110%
16,CN(NC(=O)c1ccccc1F)c1nc(C(F)(F)F)nc2ccccc12,115%
17,Cc1ccccc1CC1(CO)CCCN(Cc2ccc3c(c2)OCCO3)C1 (configuration not stated),93.5%
18,Cc1c(-c2ccccc2)n[nH]c1C(=O)N=Nc1c(O)[nH]c2ccccc12,84.5%
19,O=C(Nc1nnc(C2CC2)s1)C1=NN(C2CCS(=O)(=O)C2)C(=O)CC1 (configuration not stated),103%
20,Oc1c(C=Nc2cccc3nsnc23)ccc2ccccc12,144% (active)
21,C=CCn1c(C)cc(C2=NNC(=NCC)SC2)c1C,8.94%
22,O=C(N/N=C/c1ccccn1)c1ccc(S(=O)(=O)N2CCCCCC2)cc1,104%
23,O=Cc1ccc(OCc2cn3ccccc3n2)cc1,101%
24,COC(=O)c1[nH]c2ccccc2c1NC(=O)CN1CCCc2ccccc21,154% (active)
25,O=C(O)CS/C(=C\c1ccc(F)cc1)c1nc2ccccc2s1,136% (active)

row,Structure (SMILES),activation (% of control)
1,CCS(=O)(=O)N1CCC(C(=O)N2CCN(c3ccccc3)CC2)CC1,103%
2,Cc1cccc(C2c3[nH]c4ccccc4c3CCN2C(=O)c2cc(-c3cccn3C)n[nH]2)n1 (configuration not stated),134% (active)
3,NC1=NC(=O)C(Cc2cccc(Cl)c2Cl)S1 (configuration not stated),98.2%
4,Cc1nnc(SCc2cccc(Cl)c2)n(N)c1=O,88.9%
5,O=C(CSc1ncnc2scc(-c3ccccc3)c12)NCc1ccc2c(c1)OCO2,103%
6,c1ccc(-c2nnc(SCc3nc4ccccc4[nH]3)o2)cc1,109%
7,Cc1nc(C)c(C(=O)Nc2cccc(C)c2C)o1,105%
8,CCn1c(NC(=O)c2nn(C)cc2Br)nc2ccccc21,96.8%
9,Cc1ccc2nsnc2c1NC(=O)c1ccccc1[N+](=O)[O-],99.5%
10,O=c1[nH]c(CSc2ncc(-c3ccc(F)cc3)n2Cc2ccco2)nc2ccccc12,152% (active)
11,O=C(Nc1cc(C(F)(F)F)ccc1Cl)c1cc(C2CC2)on1,150% (active)
12,COc1ccc(/C=C(\NC(=O)c2ccc(OCC(C)C)cc2)C(=O)OCc2ccco2)cc1,111%
13,O=C(CCn1c(=S)[nH]c2ccccc2c1=O)NCCCN1CCCC1=O,98.6%
14,N#Cc1ccc(C(=O)Nc2cccc3cccnc23)c(F)c1,87.4%
15,CCC(CC)NC(=O)CSc1nnc(-c2c[nH]c3ccccc23)o1,90.9%
16,C/C(=N\c1nc2ccccc2n1C)c1cc(Cl)ccc1O,137% (active)
17,C/C(=N\NC(=O)CNc1cccc2ccccc12)c1ccc(Br)s1,137% (active)
18,Cc1nn(CC2CC2)c(=O)n1N(C)c1ncc(C(F)(F)F)cc1Cl,99.4%
19,COC(=O)c1ccc(CSc2nc3ccccc3c(=O)n2-c2cccc(OC)c2)o1,101%
20,CC(C)(C)N(Cc1ccccc1)C(=O)COC(=O)CCc1c[nH]c2ccccc12,87.1%
21,NC(=O)Cn1nc([N+](=O)[O-])nc1Oc1ccc(Br)cc1,93.7%
22,COc1ccc(/C=N/n2c(C)cc(C)cc2=O)cc1,83.5%
23,COc1ccccc1C1C2=C(COC2=O)Nc2cc3c(cc21)OCO3 (configuration not stated),144% (active)
24,O=C(NC(Cc1c[nH]c2ccccc12)C(=O)O)/C(=C/c1ccco1)NC(=O)c1ccccc1 (configuration not stated),107%
25,Cc1ccc2c(c1)c1ncn(CCC3=CCCCC3)c(=O)c1n2C,104%

row,Structure (SMILES),activation (% of control)
1,O=C(CN1CCN(c2ccc(Cl)cc2)CC1)NCc1cccs1,99%
2,CCC(=O)N(Cc1ccccc1)c1ccccn1,101%
3,NC(=O)CSc1c[nH]c2ccccc12,143% (active)
4,CC1CCc2sc(C(=O)N/N=C/C3CCCCC3)cc2C1 (configuration not stated),103%
5,COc1ccccc1N1CCN(C(=O)CSc2nnc(-c3ccoc3C)o2)CC1,93.7%
6,COc1cc2c(cc1OC)CN(C(=O)c1ccc(S(=O)(=O)N3CCCCCC3)cc1)CC2,92.7%
7,COc1cc(OC)cc(C(=O)N[C@H](C(=O)Nc2nc3ccccc3[nH]2)C(C)C)c1,148% (active)
8,Cc1c(N=Nc2ccc(N(C)C)cc2)c(=O)n(-c2ccccc2)n1C,115%
9,CCOC(=O)C1CCN(c2ncnc3c2c(-c2ccccc2)cn3-c2ccc(C)cc2)CC1,102%
10,COc1ccccc1NC(=O)CCCc1c[nH]c2ccccc12,88.8%
11,COc1cc(NC(=S)NCc2ccco2)c(OC)cc1Cl,95.6%
12,Cn1c(=NC(=O)c2cnccn2)sc2ccccc21,83.8%
13,CCCCCC1CCC(c2nnc(SCC(C)=O)o2)CC1 (configuration not stated),101%
14,COc1ccc(C2C(C(C)=O)=C(O)C(=O)N2Cc2cccnc2)cc1 (configuration not stated),100%
15,O=C(COC(=O)c1ccccn1)Nc1cccc2ccccc12,94.8%
16,CSCCC(NC(=O)c1ccco1)C(=O)OCC(=O)Nc1ncc(Cl)c(C)c1Cl (configuration not stated),145% (active)
17,COc1ccc(CN2CCN(Cc3cn(C)nc3-c3ccccc3)CC2CCO)c(C)c1C (configuration not stated),105%
18,CC(=O)Nc1ccc(NC(=O)COc2ccccc2C(=O)Nc2cccc(Cl)c2Cl)cc1,136% (active)
19,CC1(C)CC(=O)CC2(C1)NCC(c1ccccc1Cl)c1c2[nH]c2ccccc12 (configuration not stated),105%
20,CC(=O)Nc1ccc(S(=O)(=O)N2CCN(c3ccc([N+](=O)[O-])c(NCCN4CCOCC4)c3)CC2)cc1,104%
21,CC1(C)C=C2[C@H]3CC[C@@H]4[C@@]5(C)CCC(=O)C(C)(C)[C@@H]5CC[C@@]4(C)[C@]3(C)CC[C@@]2(C(=O)O)CC1,99.9%
22,COc1cccc(C(=O)Nc2ccc(N3CCCC3)cc2)c1,90.1%
23,CCOC(=O)c1ccccc1NC(=S)N1CCC(C(N)=O)CC1,98.2%
24,CCOC(=O)C1CCN(c2ncnc3c2oc2ccc(Br)cc23)CC1,141% (active)
25,COc1ccccc1-c1nnc(NC(=O)c2ccc3ncsc3c2)o1,146% (active)

row,Structure (SMILES),activation (% of control)
1,Fc1ccc(-c2nnc(CSc3nnc(-c4ccc5c(c4)OCO5)o3)o2)cc1,102%
2,CCSc1nnc(-c2cc3c(s2)-c2ccccc2CC3)o1,173% (active)
3,Nc1ccc(OCC(O)C[n+]2ccc(CCS(=O)(=O)[O-])cc2)cc1 (configuration not stated),101%
4,COc1ccc(N2C(=O)CC(Nc3ccc(F)cc3)C2=O)c([N+](=O)[O-])c1 (configuration not stated),92.9%
5,COc1cc(NS(=O)(=O)c2ccc(N=Cc3c(C)[nH]n(-c4ccccc4)c3=O)cc2)nc(OC)n1,111%
6,CCCN(CCC)c1c([N+](=O)[O-])c(=O)oc2ccccc12,96.6%
7,Cn1cc(CN2CCCC(CO)C2)c(-c2ccc(Oc3ccccc3)cc2)n1 (configuration not stated),108%
8,COc1ncnc2sc3c(c12)CCCC3,104%
9,COc1cc(NC(=O)COc2ccccc2Cl)ccc1NC(=O)C(C)C,84.8%
10,Cc1cccc(/C=N/NC(=O)CNc2cccc3ccccc23)n1,114%
11,CC12CN(NC(=O)c3ccc(Cl)cc3)C3(C#N)CC1CCC23C (configuration not stated),104%
12,O=C(C1CCN(S(=O)(=O)Cc2ccccc2)CC1)N1CCCc2ccccc21,136% (active)
13,Cc1cc(C)cc(OCC(=O)NCc2cc(C)nc3ccccc23)c1,92.5%
14,CCOC(=O)CNC(=O)/C=C/c1c(Cl)cccc1Cl,86.6%
15,CCCC(=O)N=c1sc2cccc(F)c2n1C,113%
16,O=C(CCC(=O)NNc1nc2ccccc2c2nc(-c3ccccc3)nn12)NCCCN1CCCC1=O,112%
17,CCN(CCn1cccn1)C(=O)CC1C(=O)NCCN1Cc1cccc(OC)c1OC (configuration not stated),106%
18,O=C(/C=C/c1ccc(F)cc1)NCCNC(=O)/C=C/c1ccc(F)cc1,95%
19,COC(=O)CC(=O)N1CCN(c2ccc(Cl)c(Cl)c2)CC1,87.7%
20,COc1ccccc1CN(C)c1nnnn1-c1ccccc1,99.5%
21,CCOC(=O)C1(Cc2cccc(OC)c2)CCN(C(C)COC)CC1 (configuration not stated),108%
22,Cn1nc(C(F)(F)F)c2cc(C(=O)N3CCOCC3)sc21,105%
